Measured values collected from several papers.
Each line is one published result; the experiments were not run side by side.
FGFR2: Fibroblast growth factor receptor 2 (FGFR2, Homo sapiens, UniProt P21802)
FGFR2 N549H: Fibroblast growth factor receptor 2 (FGFR2, Homo sapiens, UniProt P21802, N549H)

SMILES	target	test	conditions	inhibition [%]
COc1cc2ncnc(Nc3ccc(Oc4ccccc4)c(C)c3C)c2cc1OC	FGFR2	enzyme activity, inhibitor	1 µM	3
O=C(CSc1nc2nccnc2c(=O)n1CCc1ccccc1)Nc1nccs1	FGFR2	enzyme activity, inhibitor	10 µM	3
CCN(CC)CCNC(=O)c1c(C)[nH]c(/C=C2\C(=O)Nc3ccc(F)cc32)c1C	FGFR2 N549H	cell-free assay	10 µM	95
CNC(=O)c1cc2c(Oc3ccc(NC(=O)C4(C(=O)Nc5ccc(F)cc5)CC4)cc3)ccnc2cc1OC	FGFR2 N549H	enzyme activity, inhibitor, radiometric	1 µM	95
CN(C)C1CCN(CC#Cc2nn(C3CCCC3)c3nc(NCc4ccccc4)ncc23)C1 (stereo not drawn)	FGFR2	enzyme activity, inhibitor, FRET	10 µM	46
CSc1nc(C)c(-c2ccnc(Nc3ccc(N4CCOCC4)cc3)c2)[nH]1	FGFR2	cell-free assay, inhibitor	10 µM	44.9
C=CC(=O)Nc1cc(Nc2nccc(Nc3cc(Cl)c(F)cc3C(C)(C)O)n2)c(OC)cc1N1CC[C@@H](N(C)C)C1	FGFR2	enzyme activity, inhibitor	1 µM	10
Cc1ccc(Nc2nccc(N(C)c3ccc4c(C)n(C)nc4c3)n2)cc1S(N)(=O)=O	FGFR2 N549H	cell-free assay	10 µM	96
CCCS(=O)(=O)Nc1ccc(F)c(C(=O)c2c[nH]c3ncc(-c4ccc(Cl)cc4)cc23)c1F	FGFR2	enzyme activity, inhibitor	1 µM	< 10
CS(=O)(=O)Nc1cccc(-c2csc(NC(=O)CSc3nc4nccnc4c(=O)n3CCc3ccccc3)n2)c1	FGFR2	enzyme activity, inhibitor	10 µM	-2
CNC(=O)c1cc(Oc2ccc(NC(=O)Nc3ccc(Cl)c(C(F)(F)F)c3)cc2)ccn1	FGFR2 N549H	cell-free assay	10 µM	100
CNc1cccc2cc(C(=O)Nc3ccc(C(=O)O)cc3)c(=O)[nH]c12	FGFR2 N549H	enzyme activity, inhibitor	10 µM	2.8
CC/C(=N\NC(=O)NCc1cccc(O)c1)c1ccc(O)c(C)c1O	FGFR2	enzyme activity, inhibitor	0.1 µM	7.7
COc1cc2ncnc(Nc3ccc(Oc4ccccc4)cc3C)c2cc1OC	FGFR2	enzyme activity, inhibitor	1 µM	8
COc1cc2nccc(Oc3ccc(NC(=O)c4c5n(n(-c6ccc(F)cc6)c4=O)CCCC5)cc3)c2cc1OC	FGFR2	enzyme activity, inhibitor	0.1 µM	0
